# Measurements pooled from the literature.
# Compare with care: the assays were run in different laboratories.
# Medium: plasma
Structure (SMILES),host,route,dose,notes,AUC(0-t)
CC(C)(O)c1ccccc1-c1ccc2[nH]c(/C=C/c3ccc(C(F)(F)F)cc3)nc2c1,male human,oral,225 mg,"single dose, fasted",5740 ng·h/mL
CO[C@@H]1[C@H](OC(=O)N2CC(CCN3CCOCC3)C2)CC[C@]2(CO2)[C@H]1[C@@]1(C)O[C@@H]1CC=C(C)C,human,subcutaneous,1.2 mg,"single dose, healthy volunteers",5.45 ng·h/mL
COc1cc(N2CCC(N3CCN(C)CC3)CC2)ccc1Nc1ncnc(Nc2ccccc2S(=O)(=O)C(C)C)n1,human,oral,200 mg,"multiple doses, patients",9170 ng·h/mL
C[C@@H](Oc1ccc(S(C)(=O)=O)cc1C(=O)N1C[C@@H]2C[C@]2(c2cc(C(F)(F)F)on2)C1)C(F)(F)F,human,oral,25 mg,"fasted, tablet",8.7 µM·h
CCNCCCNC/C=C\CNCCCNCC,human,intravenous,100 mg,"patients, infusion",304 ng·h/mL
CC(C)n1cc(C#N)c2cc(-n3cc(C(=O)O)cn3)ccc21,male human,oral,600 mg,"single dose, fasted, healthy volunteers",98800 ng·h/mL
C#Cc1cccc(Nc2ncnc3cc(OCCOC)c(OCCOC)cc23)c1,human,oral,100 mg,patients,21.9 µM·h
OC[C@H]1O[C@@H](c2ccc(Cl)c(Cc3ccc(O[C@H]4CCOC4)cc3)c2)[C@H](O)[C@@H](O)[C@@H]1O,human,oral,10 mg,single dose,1.63 µM·h
CC[C@H](C)C(=O)O[C@H]1C[C@H](O)C=C2C=C[C@H](C)[C@H](CC[C@@H](O)C[C@@H](O)CC(=O)O)[C@H]21,human,oral,20 mg,,46.7 ng·h/mL
CC(=O)Oc1ccccc1C(=O)O,human,oral,650 mg,healthy volunteers,2630 ng·h/mL
Oc1cc(O)c2c(c1)O[C@@H](c1ccc(O)c(O)c1)[C@@H](O)C2,human,oral,10 mg,single dose,4.6 ng·h/mL
COc1cc2c(Nc3ccc(Br)cc3F)ncnc2cc1OCC1CCN(C)CC1,human,oral,65 mg/m²,"multiple doses, patients",18900 ng·h/mL
C[C@@H](c1ccc2nccn2c1)n1nnc2ncc(-c3cnn(C)c3)nc21,human,oral,200 mg,,3980 ng·h/mL
Nc1cc(C(F)(F)F)c(-c2cc(N3CCOCC3)nc(N3CCOCC3)n2)cn1,human,oral,50 mg/day,patients,3830 ng·h/mL
CCOc1ccc(Cc2cc([C@@H]3S[C@H](CO)[C@@H](O)[C@H](O)[C@H]3O)c(OC)cc2C)cc1,male human,oral,5 mg,"single dose, fasted, healthy volunteers",1650 ng·h/mL
CCOc1cc([C@@H](CS(C)(=O)=O)N2C(=O)c3cccc(NC(C)=O)c3C2=O)ccc1OC,human,oral,30 mg,"single dose, healthy volunteers",2190 ng·h/mL
COc1cc2c(cc1OC)CN(CCc1ccc(NC(=O)c3cc(OC)c(OC)cc3NC(=O)c3cnc4ccccc4c3)cc1)CC2,human,intravenous,2 mg/kg,patients,11.9 µM·h
C[C@@H]1COCCN1c1cc(C2([S@](C)(=N)=O)CC2)nc(-c2cc[nH]c3nccc2-3)n1,human,oral,20 mg,"single dose, patients",6770 ng·h/mL
Cc1nc(NC(=O)N2CCC[C@H]2C(N)=O)sc1-c1ccnc(C(C)(C)C(F)(F)F)c1,human,oral,90 mg,patients,7600 ng·h/mL
C[C@@H](Nc1cc(F)cc(F)c1)c1cc(C(=O)N(C)C)cc2c(=O)cc(N3CCOCC3)oc12,human,oral,30 mg,"single dose, patients",599 ng·h/mL
CO[C@H]1CC[C@H](N2C(=O)CNc3ncc(-c4ccc(C(C)(C)O)nc4)nc32)CC1,human,oral,30 mg,"multiple doses, patients",1440 ng·h/mL
COc1ccc([C@@H]2CN(C(=O)[C@@H](O)CO)C[C@@]2(C)[C@@H](C)O)cc1OC1CN(c2ccc(C)cn2)C1,human,oral,0.1 mg,"single dose, healthy volunteers",52.7 ng·h/mL
FC(F)(F)c1ccc(CNc2ccc(Cc3c[nH]c4ncc(Cl)cc34)cn2)cn1,human,oral,1200 mg,"multiple doses, patients",29500 ng·h/mL
COCCOc1cnc2ccn([C@H](C)c3nnc4c(F)cc(-c5cnn(C)c5)cn34)c(=O)c2c1,human,oral,25 mg,"multiple doses, once daily, patients",5990 ng·h/mL
CCCCC1=NC2(CCCC2)C(=O)N1Cc1ccc(-c2ccccc2S(=O)(=O)Nc2noc(C)c2C)c(COCC)c1,human,oral,200 mg,"single dose, fasted, healthy volunteers",58100 ng·h/mL
NS(=O)(=O)c1ccc(NC(=O)Nc2ccc(F)cc2)cc1,human,oral,2000 mg,"multiple doses, once daily",180000 ng·h/mL
C[C@@]1(c2cc(NC(=O)c3ccc(C#N)cn3)ccc2F)C=CSC(N)=N1,human,oral,30 mg,single dose,2510 ng·h/mL
O=C(/C=C/c1cccc(S(=O)(=O)Nc2ccccc2)c1)NO,human,intravenous,1800 mg/m²,patients,54700 ng·h/mL
COc1ccc(-n2nc(C(N)=O)c3c2C(=O)N(c2ccc(N4CCCCC4=O)cc2)CC3)cc1,human,oral,10 mg,"single dose, healthy volunteers",2480 ng·h/mL
